Assay results: ChEMBL document CHEMBL1833901, “MDM2-p53 protein-protein interaction inhibitors: a-ring substituted isoindolinones” (Bioorg Med Chem Lett, 2011)
One block for each compound: values may come before it. The source made the active and inactive calls. The rule behind the calls is not given here.

Experiments:
A2780 = experiment: Growth inhibition of human A2780 cells expressing MDM2 by SRB assay; assay type: functional
HCT-116 [1] = experiment: Growth inhibition of p53 deficient human HCT116 cells expressing MDM2 by SRB assay; assay type: functional
[2] = Growth inhibition of human A2780/CP70 cells expressing isogenically paired p53 mutant by SRB assay; assay type: functional
SJSA-1 [3] = experiment: Growth inhibition of human SJSA1 cells expressing MDM2 by SRB assay; assay type: functional
Method in brief: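 Growth inhibition assayed in the MDM2-amplified cell line SJSA-1. Values are the mean of at least three determinations ± SE.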

HCT-116 [4] = experiment: Growth inhibition of human HCT116 cells expressing MDM2 by SRB assay; assay type: functional
SJSA-1 [5] = experiment: Increase of P21 protein level in human SJSA1 cells at 5 to 10 uM after 6 hrs by Western blotting; assay type: functional, cell-based
SJSA-1 [6] = experiment: Increase of MDM2 expression in human SJSA1 cells at 5 to 10 uM after 6 hrs by Western blotting; assay type: functional, cell-based
SJSA-1 [7] = experiment: Increase of P53 expression in human SJSA1 cells at 5 to 10 uM after 6 hrs by Western blotting; assay type: functional, cell-based
[8] = target: Tumour suppressor p53/oncoprotein Mdm2 (Homo sapiens, UniProt Q00987); experiment: Inhibition of human MDM2-p53 interaction after 20 mins by […] method; assay type: protein assay
SJSA-1 [9] = experiment: Increase of P53 expression in human SJSA1 cells after 6 hrs by Western blotting; assay type: functional, cell-based
SJSA-1 [10] = experiment: Increase of MDM2 expression in human SJSA1 cells after 6 hrs by Western blotting; assay type: functional, cell-based
SJSA-1 [11] = experiment: Increase of P21 protein level in human SJSA1 cells after 6 hrs by Western blotting; assay type: functional, cell-based

Tumour suppressor p53/oncoprotein Mdm2, sequence (P04637 whole entry): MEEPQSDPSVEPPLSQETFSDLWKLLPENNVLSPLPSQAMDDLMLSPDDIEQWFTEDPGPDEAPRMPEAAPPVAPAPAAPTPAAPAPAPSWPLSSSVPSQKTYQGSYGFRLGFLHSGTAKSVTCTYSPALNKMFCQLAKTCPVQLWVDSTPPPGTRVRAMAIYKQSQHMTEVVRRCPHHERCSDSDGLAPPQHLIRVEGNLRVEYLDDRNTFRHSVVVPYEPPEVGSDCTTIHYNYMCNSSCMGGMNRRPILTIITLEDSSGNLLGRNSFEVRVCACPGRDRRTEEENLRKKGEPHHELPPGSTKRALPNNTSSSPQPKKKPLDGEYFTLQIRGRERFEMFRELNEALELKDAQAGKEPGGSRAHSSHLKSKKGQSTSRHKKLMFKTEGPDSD
Tumour suppressor p53/oncoprotein Mdm2, sequence (Q00987 whole entry): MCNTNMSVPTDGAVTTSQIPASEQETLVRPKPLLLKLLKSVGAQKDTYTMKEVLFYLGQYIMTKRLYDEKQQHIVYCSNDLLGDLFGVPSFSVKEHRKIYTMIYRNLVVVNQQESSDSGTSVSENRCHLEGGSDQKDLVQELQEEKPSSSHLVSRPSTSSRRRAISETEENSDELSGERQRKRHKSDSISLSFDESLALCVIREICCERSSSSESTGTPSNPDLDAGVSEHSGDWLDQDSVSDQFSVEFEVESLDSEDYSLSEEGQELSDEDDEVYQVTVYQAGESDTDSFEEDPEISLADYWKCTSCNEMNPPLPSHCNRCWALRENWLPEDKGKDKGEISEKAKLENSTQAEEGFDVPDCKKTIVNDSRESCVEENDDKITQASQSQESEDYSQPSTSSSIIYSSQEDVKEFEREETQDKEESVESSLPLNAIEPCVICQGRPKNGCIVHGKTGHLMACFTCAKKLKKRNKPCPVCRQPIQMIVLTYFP

GI50 (A2780): 3.3 µM
GI50 (HCT-116 [1]; Homo sapiens, HCT-116): 12.5 µM
GI50 (SJSA-1 [3]): 3.7 µM
GI50 (HCT-116 [4]): 3.7 µM
Compound: O=C1c2cccc(Cl)c2C(OCC2(CO)CC2)(c2ccc(Cl)cc2)N1Cc1ccc([N+](=O)[O-])cc1 (single isomer, unassigned; (-)) [listing 1 of 2 here]
GI50 ([2]; Homo sapiens, A2780/CP70): 13.6 µM

IC50 [8]: 9 µM
Compound: O=C1c2cccc(Cl)c2C(OCC2(CO)CC2)(c2ccc(Cl)cc2)N1Cc1ccc(S(=O)(=O)C(F)(F)F)cc1 (stereo not drawn)

GI50 (A2780): 4.2 µM
GI50 (HCT-116 [1]): 14.9 µM
GI50 (SJSA-1 [3]): 6 µM
GI50 (HCT-116 [4]): 6 µM
Compound: O=C1c2cccc(Cl)c2C(OCC2(CO)CC2)(c2ccc(Cl)cc2)N1Cc1ccc([N+](=O)[O-])cc1 (racemic) [listing 2 of 2 here]
GI50 [2]: 15.9 µM

GI50 (A2780): 7.7 µM
GI50 (HCT-116 [1]): 14.4 µM
GI50 (SJSA-1 [3]): 12.2 µM
GI50 (HCT-116 [4]): 12.3 µM
Compound: O=C1c2cccc(Cl)c2C(OCC2(CO)CC2)(c2ccc(Cl)cc2)N1Cc1ccc([N+](=O)[O-])cc1 (single isomer, unassigned; (+)) [listing 2 of 2 here]
GI50 [2]: 14.5 µM

Continued, compound first:

Compound: CC(C)(C)C[C@H]1N[C@@H](C(=O)NCCN2CCOCC2)[C@H](c2cccc(Cl)c2F)[C@@]12C(=O)Nc1cc(Cl)ccc12
GI50 (A2780; Homo sapiens, A2780): 1.19 µM
GI50 (HCT-116 [1]; Homo sapiens, HCT-116): 11.8 µM
GI50 ([2]; Homo sapiens, A2780/CP70): 15.1 µM
GI50 (SJSA-1 [3]; Homo sapiens, SJSA-1): 0.55 µM
GI50 (HCT-116 [4]; Homo sapiens, HCT-116): 1.3 µM

Compound: O=C1c2cccc(Cl)c2C(OCC2(CO)CC2)(c2ccc(Cl)cc2)N1Cc1ccc([N+](=O)[O-])cc1 (single isomer, unassigned; (+)) [listing 1 of 2 here]
Activity (SJSA-1 [5]): inactive
Activity (SJSA-1 [6]): inactive
Activity (SJSA-1 [7]): inactive

Compound: CCCN1C(=O)C(C)=C(C)C1(OCC1(CO)CC1)c1ccc(Cl)cc1 (stereo not drawn)
IC50 [8]: 8.9 µM

Compound: CC1=C(C)C(OCC2(CO)CC2)(c2ccc(Cl)cc2)N(Cc2ccccc2)C1=O (stereo not drawn)
IC50 [8]: 3.45 µM

Compound: COc1ccc(C2=N[C@@H](c3ccc(Cl)cc3)[C@@H](c3ccc(Cl)cc3)N2C(=O)N2CCNC(=O)C2)c(OC(C)C)c1 [NUTLIN-3]
GI50 (A2780; Homo sapiens, A2780): 1.6 µM
GI50 (HCT-116 [1]; Homo sapiens, HCT-116): 25.6 µM
GI50 ([2]; Homo sapiens, A2780/CP70): 20.4 µM
GI50 (SJSA-1 [3]; Homo sapiens, SJSA-1): 1.3 µM
GI50 (HCT-116 [4]; Homo sapiens, HCT-116): 2.1 µM

Compound: O=C1C2=C(CCCC2)C(OCC2(CO)CC2)(c2ccc(Cl)cc2)N1Cc1ccc([N+](=O)[O-])cc1 (stereo not drawn)
IC50 [8]: 3.47 µM

Compound: O=C1c2cccc(Cl)c2C(OCC2(CO)CC2)(c2ccc(Cl)cc2)N1Cc1ccc([N+](=O)[O-])cc1 (racemic) [listing 1 of 2 here]
Activity (SJSA-1 [9]): Dose-dependent effect
Activity (SJSA-1 [10]): Dose-dependent effect
Activity (SJSA-1 [11]): Dose-dependent effect

Compound: O=C1c2cccc(Cl)c2C(OCC2(CO)CC2)(c2ccc(Cl)cc2)N1Cc1ccc([N+](=O)[O-])cc1 (single isomer, unassigned; (-)) [listing 2 of 2 here]
Activity (SJSA-1 [9]): Dose-dependent effect
Activity (SJSA-1 [10]): Dose-dependent effect
Activity (SJSA-1 [11]): Dose-dependent effect
